For 19 compounds, viability, differential viability (reversal) and inhibition results are on record in PubChem BioAssay.

Molecules are shown by their SMILES. Activity calls are given as the source filed them.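 How the source made its calls, unless noted: active means viability at or below 30% in both replicate assays; inconclusive means viability at or below 30% in just one of the two assays; inactive means the rest.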

Test [1] can be described thus: reduced viability of SK-BR-3 breast cancer cells – cell-based, 24 h, human, pilot screen (AID 572;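 active means viability at or below 10% of carrier control in both of two separate runs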;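 further: compound exposure lasted between 18 and 24 h rather than exactly 24 h; 100% = carrier-treated control wells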). As to conditions: SK-BR-3 viability, CellTiter-Glo luminescence, at 10 µM, stronger effect = lower value.
The nature of test [2]: HUVEC growth inhibition – cell-based, human, primary screen (AID 575).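 Further: 100% = median of untreated cell wells with 0.1% DMSO on each plate.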 As to conditions: HUVEC proliferation, CellTiter-Glo luminescence, 72 h; at 10 µM; stronger effect = lower value. In short, it runs like this:
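Timing: 72 h treatment at 37 °C; material: HUVEC primary cells; technique: CellTiter-Glo luminescence measuring cellular ATP; controls: vehicle and MePR control wells; measure: percent of median DMSO-control luminescence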
On the technique in general: ATP-based viability assays read luminescence as a measure of living cells.

Test [3] in a line: H69AR cell proliferation blockers – human, duplicate replicates, primary screen (AID 580;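 active means viability at or under a set limit in both replicates, limit being median viability minus 3 SD, cut at about 48% in these data, passing the limit was not always enough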;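 further: 100% = mean luminescence of untreated wells and 0% = no signal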). The settings on record: H69AR lung tumor cells viability, ATP luminescence, 72 h; at 10 µM; stronger effect = lower value.
Test [4] can be described thus: MRP1 drug-resistance reversers in H69AR cells – cell-based, doxorubicin co-treatment, pilot screen (AID 601;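 active means viability loss from added drug above about 55%, and viability with drug at most 40%, in both replicates, limit read from the data, passing the limit was not always enough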). The settings on record: CellTiter-Glo, 72 h, at 10 µM; for differential viability (reversal): stronger effect = higher value.
The nature of test [5]: yeast transport mutant growth inhibition pilot in 384-well plates, post-Golgi transport modulator project (AID 636; in the data active means inhibition above about 31%). The settings on record: absorbance 615 nm, about 18 h, stronger effect = higher value.
Test [6] can be described thus: growth suppression of yeast trafficking mutant, preliminary HTS, modulators of trafficking downstream of Golgi apparatus project, 1536-format plate, OD 615 nm (AID 637; in the data active means inhibition above about 30%). As to conditions: yeast transport mutant growth, absorbance 615 nm, 18 h; stronger effect = higher value.
The mark [7] stands for this setting: H69AR cells + 2 uM doxorubicin, measured here: viability with 2 uM doxorubicin, stronger effect = lower value.
The mark [8] stands for this setting: H69AR cells, compound alone cytotoxicity.

By viability is commonly meant a read-out of living cells in per cent, often relative to untreated cells. The term inhibition denotes the relative decrease from the control value, in per cent. For the compound `CN1CC=C2C(C#N)=C(N)C(C#N)(C#N)C(Cc3ccccc3)C2C1` (configuration not stated), the viability is 85% (inactive) in test [1]; 69% (inactive) in test [2]; 84.6% (inactive) in test [3]; 87.5% in test [4] (setting [7]); 84.6% in test [4] (setting [8]). In addition, the differential viability (reversal) in test [4] (H69AR cells + 2 uM doxorubicin) was -2.88% (inactive). For the same compound, the inhibition in test [5] was -8.22% (inactive); in test [6], -7.26% (inactive).

Consider `CC(=O)c1ccc(-n2nnnc2SCC(=O)N2CCc3ccccc3C2)cc1`, for which the viability in test [1] is 94% (inactive); in test [2] it was 106% (inactive); in test [3] it was 88.9% (inactive); in test [4] (setting [7]), 101%; in test [4] (setting [8]) it was 88.9%. In test [4] (H69AR cells + 2 uM doxorubicin), the differential viability (reversal) was -12.1% (inactive). Also, the inhibition was -6.3% (inactive) in test [5] and -14.7% (inactive) in test [6].

With `Cn1c(CN2CCCCC2)nc2cc(NC(=O)c3ccccc3)ccc21`, the viability was 54% (inactive) in test [1]; 102% (inactive) in test [2]; 88.5% (inactive) in test [3]; 94.2% in test [4] (setting [7]); 88.5% in test [4] (setting [8]). Further, the differential viability (reversal) in test [4] (H69AR cells + 2 uM doxorubicin) is -5.74% (inactive). Further, the inhibition in test [5] is -7.53% (inactive); in test [6] it was -3.09% (inactive).

For `Cc1ccc(CNc2cc(-c3nn4c(C)nnc4s3)ccc2C)s1`, the viability in test [1] was 88% (inactive); in test [2], 45.1% (inactive); in test [3], 58.8% (inactive); in test [4] (setting [7]), 40.5%; in test [4] (setting [8]) it was 58.8%. Besides, the differential viability (reversal) in test [4] (H69AR cells + 2 uM doxorubicin) is 18.3% (inactive). For the same compound, the inhibition in test [5] was -2.6% (inactive); in test [6], 12.3% (inactive).

With `Cc1ccc(CN2C(=O)CCC2C(=O)NCCCN2CCCC(C)C2)cc1` (configuration not stated), the viability is 82% (inactive) in test [1]; 113% (inactive) in test [2]; 97.4% (inactive) in test [3]; 88.4% in test [4] (setting [7]); 97.4% in test [4] (setting [8]). Further, in test [4] (H69AR cells + 2 uM doxorubicin), the differential viability (reversal) is 8.96% (inactive). For the same compound, the inhibition is -3.07% (inactive) in test [5] and -3.45% (inactive) in test [6].

For the compound `O=C(Nc1ccc(Br)c2cccnc12)c1ccc(Cn2cc(Cl)cn2)o1`, the viability in test [1] is 156% (inactive); in test [2], 43% (inactive); in test [3] it was 87.4% (inactive); in test [4] (setting [7]) it was 78.2%; in test [4] (setting [8]), 87.4%. Moreover, the differential viability (reversal) in test [4] (H69AR cells + 2 uM doxorubicin) is 9.23% (inactive). Further, the values for the inhibition in test [5] and in test [6] were -1.56% (inactive) and -3.44% (inactive), respectively.

With `O=C(NCCN1CCOCC1)c1ccc(CS(=O)(=O)Cc2ccccc2F)o1`, the viability in test [1] is 59% (inactive); in test [2], 102% (inactive); in test [3], 108% (inactive); in test [4] (setting [7]), 107%; in test [4] (setting [8]) it was 108%. Besides, in test [4] (H69AR cells + 2 uM doxorubicin), the differential viability (reversal) was 0.59% (inactive). Moreover, the inhibition in test [5] was -3.84% (inactive); in test [6], 1.64% (inactive).

As for `Cc1ccc2nc(C3CCN(CC(=O)N4CCCCCC4)CC3)[nH]c2c1`, the viability in test [1] was 84% (inactive); in test [2], 108% (inactive); in test [3], 96.3% (inactive); in test [4] (setting [7]) it was 107%; in test [4] (setting [8]), 96.3%. Besides, in test [4] (H69AR cells + 2 uM doxorubicin), the differential viability (reversal) is -10.6% (inactive). In addition, the inhibition was -1.1% (inactive) in test [5] and 0.73% (inactive) in test [6].

`CC(CN1c2ccccc2Sc2ccccc21)N(C)C` (configuration not stated): the viability in test [1] is 88% (inactive); in test [2] it was 62.9% (inactive); in test [3], 92.2% (inactive); in test [4] (setting [7]) it was 87.7%; in test [4] (setting [8]) it was 92.2%. Moreover, the differential viability (reversal) in test [4] (H69AR cells + 2 uM doxorubicin) was 4.55% (inactive). The inhibition in test [5] was -2.73% (inactive); in test [6], -1.67% (inactive).

Consider `Cc1cccc(-n2nnnc2SCc2csc(-c3ccccc3)n2)c1`, for which the viability in test [1] is 95% (inactive); in test [2] it was 101% (inactive); in test [3] it was 93.9% (inactive); in test [4] (setting [7]) it was 88%; in test [4] (setting [8]) it was 93.9%. In addition, the differential viability (reversal) in test [4] (H69AR cells + 2 uM doxorubicin) is 5.89% (inactive). Also, the results for the inhibition in test [5] and in test [6] were 6.44% (inactive) and 2.58% (inactive), respectively.

Regarding `COCCNC(=O)C(c1ccc(C)o1)N(Cc1cccs1)C(=O)c1snc(C(N)=O)c1N` (configuration not stated), the viability is 87% (inactive) in test [1]; 86.8% (inactive) in test [2]; 86.4% (inactive) in test [3]; 86% in test [4] (setting [7]); 86.4% in test [4] (setting [8]). Also, the differential viability (reversal) in test [4] (H69AR cells + 2 uM doxorubicin) was 0.375% (inactive). Also, the inhibition in test [5] is 4% (inactive); in test [6] it was 12.7% (inactive).

As to `CC[C@H](C)C(=O)O[C@H]1C[C@@H](C)C=C2C=C[C@H](C)[C@H](CC[C@@H]3C[C@@H](O)CC(=O)O3)[C@H]21`, the viability is 110% (inactive) in test [1]; 50.6% (inactive) in test [2]; 72.2% (inactive) in test [3]; 78.7% in test [4] (setting [7]); 72.2% in test [4] (setting [8]). In addition, the differential viability (reversal) in test [4] (H69AR cells + 2 uM doxorubicin) is -6.58% (inactive). Moreover, the figures for the inhibition in test [5] and in test [6] were -1.82% (inactive) and 2.83% (inactive), respectively.

As to `CCN(CC)CCNC(=O)c1cc(Cl)c(N)cc1OC`, the viability was 89% (inactive) in test [1]; 85.9% (inactive) in test [2]; 93.8% (inactive) in test [3]; 102% in test [4] (setting [7]); 93.8% in test [4] (setting [8]). For the same compound, the differential viability (reversal) in test [4] (H69AR cells + 2 uM doxorubicin) is -8.38% (inactive). Also, the inhibition in test [5] was -3.25% (inactive); in test [6], -2.5% (inactive).

As to `CCN(CC)CCCNC1CCS(=O)(=O)C1` (configuration not stated), the viability was 126% (inactive) in test [1]; 83% (inactive) in test [2]; 87.9% (inactive) in test [3]; 83.6% in test [4] (setting [7]); 87.9% in test [4] (setting [8]). Further, the differential viability (reversal) in test [4] (H69AR cells + 2 uM doxorubicin) was 4.3% (inactive). Further, the inhibition was -3.42% (inactive) in test [5] and -4.52% (inactive) in test [6].

Consider `CCn1cc(C(=O)NCc2ccco2)c(=O)c2cc(F)c(N3CCN(C(=O)c4ccco4)CC3)cc21`, for which the viability was 94% (inactive) in test [1]; 62.4% (inactive) in test [2]; 58.6% (inactive) in test [3]; 17.7% in test [4] (setting [7]); 58.6% in test [4] (setting [8]). In addition, the differential viability (reversal) in test [4] (H69AR cells + 2 uM doxorubicin) is 40.8% (inactive). Moreover, the inhibition in test [5] is -7.4% (inactive); in test [6], -1.45% (inactive).

Regarding `Cc1oc2c(c1C(=O)NCc1ccccc1)CCCC2`, the viability in test [1] is 81% (inactive); in test [2], 97% (inactive); in test [3] it was 107% (inactive); in test [4] (setting [7]), 99%; in test [4] (setting [8]) it was 107%. The differential viability (reversal) in test [4] (H69AR cells + 2 uM doxorubicin) was 8.32% (inactive). In addition, the figures for the inhibition in test [5] and in test [6] were -4.93% (inactive) and -1.64% (inactive), respectively.

`O=C(NCc1ccco1)c1ccc2c(=O)n(CC3CCCO3)c(=S)[nH]c2c1` (configuration not stated): the viability in test [1] is 94% (inactive); in test [2], 76% (inactive); in test [3], 94.4% (inactive); in test [4] (setting [7]), 86.9%; in test [4] (setting [8]) it was 94.4%. Besides, the differential viability (reversal) in test [4] (H69AR cells + 2 uM doxorubicin) was 7.56% (inactive). Also, the inhibition in test [5] is -2.73% (inactive); in test [6], -0.66% (inactive).

As to `O=C(CSc1nc2ccccc2[nH]1)c1ccc2c(c1)OCO2`, the viability in test [1] is 79% (inactive); in test [2], 99.8% (inactive); in test [3], 107% (inactive); in test [4] (setting [7]), 83.8%; in test [4] (setting [8]), 107%. In addition, the differential viability (reversal) in test [4] (H69AR cells + 2 uM doxorubicin) is 22.7% (inactive). The values for the inhibition in test [5] and in test [6] were -0.68% (inactive) and -5.16% (inactive), respectively.

On to `CCOc1ccc(C2C(C#N)=C(N)Oc3cc(C)n(Cc4ccco4)c(=O)c32)cc1OC` (configuration not stated), for which the viability in test [1] is 99% (inactive); in test [2], 84.2% (inactive); in test [3], 76.7% (inactive); in test [4] (setting [7]) it was 81.9%; in test [4] (setting [8]) it was 76.7%. The differential viability (reversal) in test [4] (H69AR cells + 2 uM doxorubicin) is -5.13% (inactive). Besides, the inhibition was -0.41% (inactive) in test [5] and -8.23% (inactive) in test [6].
